Several values for one entry are separate records, joined by “and”; a condition that tells them apart may be missing. Equal entries are not always repeated.
Experiments:
HEK-293T = assay: Multiplex assay against HEK293T; type: toxicity, cell-based; conditions: human
Outline: (§1)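 Imaging took place on a CQ1 microscope at 37°C and 5% CO2 once compound had been added to live cells stained at seeding with Hoechst33342, BioTracker Green Microtubule Cytoskeleton Dye, MitoTracker Red and Annexin V Alexa Fluor 680. CellPathfinder machine-learning gating classed cells as Hoechst high-intensity objects or normal cells, classed normal cells as having healthy, pyknosed or fragmented nuclei, and classed pyknosed cells as mitotic or apoptotic. Tubulin, mitochondrial-mass and membrane-permeability phenotypes are per cents of the healthy-nucleus cells.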

Fibroblast = assay: Multiplex assay against human fibroblast; type: toxicity, cell-based; outline: as §1
[1] = 24 h, 10 µM, compound concentration 10 uM
[2] = 48 h, 1 µM, compound concentration 1 uM
[3] = 48 h, 10 µM, compound concentration 10 uM
[4] = 12 h, 1 µM, compound concentration 1 uM
[5] = 12 h, 10 µM, compound concentration 10 uM
[6] = 24 h, 1 µM, compound concentration 1 uM

Question: How did the “Population Apoptotic (%)” value (HEK-293T; [1]) turn out when `O=S(=O)(c1ccccc1)c1cnc2c(N3CCNCC3)cccc2c1` [INTEPIRDINE] was run?
Answer: 52% and 51%

Question: And the “Population Fragmented Nuclei (%)” value (HEK-293T; [1])?
Answer: 11% and 9%

Question: And the “Population Healthy Nuclei (%)” value (HEK-293T; [1])?
Answer: 75% and 82%

Question: What about the “Population Hoechst High Intensity Objects (%)” value (HEK-293T; [1]) of the same molecule?
Answer: 6% and 4%

Question: What about the “Population Membrane Permeable-Phenotype (%)” value (HEK-293T; [1]) of the same molecule?
Answer: 0%

Question: What about the “Population Mitochondria Different-Phenotype (%)” value (HEK-293T; [1]) of the same molecule?
Answer: 50% and 61%

Question: What about the “Population Mitotic Cells (%)” value (HEK-293T; [1]) of the same molecule?
Answer: 47% and 48%

Question: And the “Population Normal (%)” value (HEK-293T; [1])?
Answer: 93% and 95%

Question: And the “Population Pyknosed Nuclei (%)” value (HEK-293T; [1])?
Answer: 12% and 8%

Question: And the “Population Tubulin-Different-Phenotype (%)” value (HEK-293T; [1])?
Answer: 33% and 42%

Question: And the “Total Cell Count” value (HEK-293T; [1])?
Answer: 439 and 458

Question: And the “Population Apoptotic (%)” value (HEK-293T; [2])?
Answer: 17% and 25%

Question: What about the “Population Fragmented Nuclei (%)” value (HEK-293T; [2]) of the same molecule?
Answer: 12% and 13%

Question: And the “Population Healthy Nuclei (%)” value (HEK-293T; [2])?
Answer: 80% and 79%

Question: And the “Population Hoechst High Intensity Objects (%)” value (HEK-293T; [2])?
Answer: 4% and 3%

Question: What about the “Population Membrane Permeable-Phenotype (%)” value (HEK-293T; [2]) of the same molecule?
Answer: 1% and 0%

Question: What about the “Population Mitochondria Different-Phenotype (%)” value (HEK-293T; [2]) of the same molecule?
Answer: 25% and 26%

Question: And the “Population Mitotic Cells (%)” value (HEK-293T; [2])?
Answer: 82% and 75%

Question: And the “Population Normal (%)” value (HEK-293T; [2])?
Answer: 95% and 96%

Question: What about the “Population Pyknosed Nuclei (%)” value (HEK-293T; [2]) of the same molecule?
Answer: 7% and 6%

Question: What about the “Population Tubulin-Different-Phenotype (%)” value (HEK-293T; [2]) of the same molecule?
Answer: 16% and 12%

Question: What about the “Total Cell Count” value (HEK-293T; [2]) of the same molecule?
Answer: 866 and 641

Question: And the “Population Apoptotic (%)” value (HEK-293T; [3])?
Answer: 40% and 18%

Question: And the “Population Fragmented Nuclei (%)” value (HEK-293T; [3])?
Answer: 14% and 11%

Question: What about the “Population Healthy Nuclei (%)” value (HEK-293T; [3]) of the same molecule?
Answer: 75% and 82%

Question: What about the “Population Hoechst High Intensity Objects (%)” value (HEK-293T; [3]) of the same molecule?
Answer: 4%

Question: And the “Population Membrane Permeable-Phenotype (%)” value (HEK-293T; [3])?
Answer: 0%

Question: What about the “Population Mitochondria Different-Phenotype (%)” value (HEK-293T; [3]) of the same molecule?
Answer: 45% and 38%

Question: What about the “Population Mitotic Cells (%)” value (HEK-293T; [3]) of the same molecule?
Answer: 59% and 81%

Question: And the “Population Normal (%)” value (HEK-293T; [3])?
Answer: 95%

Question: And the “Population Pyknosed Nuclei (%)” value (HEK-293T; [3])?
Answer: 10% and 5%

Question: What about the “Population Tubulin-Different-Phenotype (%)” value (HEK-293T; [3]) of the same molecule?
Answer: 30% and 27%

Question: And the “Total Cell Count” value (HEK-293T; [3])?
Answer: 606 and 673

Question: And the “Population Apoptotic (%)” value (Fibroblast; [4])?
Answer: 50% and 34%

Question: And the “Population Fragmented Nuclei (%)” value (Fibroblast; [4])?
Answer: 23% and 28%

Question: And the “Population Healthy Nuclei (%)” value (Fibroblast; [4])?
Answer: 67% and 47%

Question: What about the “Population Hoechst High Intensity Objects (%)” value (Fibroblast; [4]) of the same molecule?
Answer: 3% and 4%

Question: What about the “Population Membrane Permeable-Phenotype (%)” value (Fibroblast; [4]) of the same molecule?
Answer: 0% and 7%

Question: What about the “Population Mitochondria Different-Phenotype (%)” value (Fibroblast; [4]) of the same molecule?
Answer: 2% and 7%

Question: And the “Population Mitotic Cells (%)” value (Fibroblast; [4])?
Answer: 50% and 65%

Question: What about the “Population Normal (%)” value (Fibroblast; [4]) of the same molecule?
Answer: 96% and 95%

Question: What about the “Population Pyknosed Nuclei (%)” value (Fibroblast; [4]) of the same molecule?
Answer: 9% and 24%

Question: What about the “Population Tubulin-Different-Phenotype (%)” value (Fibroblast; [4]) of the same molecule?
Answer: 26% and 61%

Question: What about the “Total Cell Count” value (Fibroblast; [4]) of the same molecule?
Answer: 212 and 148

Question: And the “Population Apoptotic (%)” value (Fibroblast; [5])?
Answer: 75% and 61%

Question: And the “Population Fragmented Nuclei (%)” value (Fibroblast; [5])?
Answer: 22% and 43%

Question: What about the “Population Healthy Nuclei (%)” value (Fibroblast; [5]) of the same molecule?
Answer: 62% and 40%

Question: And the “Population Hoechst High Intensity Objects (%)” value (Fibroblast; [5])?
Answer: 1% and 6%

Question: What about the “Population Membrane Permeable-Phenotype (%)” value (Fibroblast; [5]) of the same molecule?
Answer: 1% and 5%

Question: What about the “Population Mitochondria Different-Phenotype (%)” value (Fibroblast; [5]) of the same molecule?
Answer: 8% and 13%

Question: And the “Population Mitotic Cells (%)” value (Fibroblast; [5])?
Answer: 25% and 38%

Question: What about the “Population Normal (%)” value (Fibroblast; [5]) of the same molecule?
Answer: 98% and 93%

Question: And the “Population Pyknosed Nuclei (%)” value (Fibroblast; [5])?
Answer: 14% and 16%

Question: And the “Population Tubulin-Different-Phenotype (%)” value (Fibroblast; [5])?
Answer: 44% and 68%

Question: What about the “Total Cell Count” value (Fibroblast; [5]) of the same molecule?
Answer: 138 and 136

Question: And the “Population Apoptotic (%)” value (Fibroblast; [6])?
Answer: 54% and 41%

Question: What about the “Population Fragmented Nuclei (%)” value (Fibroblast; [6]) of the same molecule?
Answer: 16% and 32%

Question: And the “Population Healthy Nuclei (%)” value (Fibroblast; [6])?
Answer: 72% and 44%

Question: And the “Population Hoechst High Intensity Objects (%)” value (Fibroblast; [6])?
Answer: 5% and 0%

Question: And the “Population Membrane Permeable-Phenotype (%)” value (Fibroblast; [6])?
Answer: 2% and 1%

Question: And the “Population Mitochondria Different-Phenotype (%)” value (Fibroblast; [6])?
Answer: 4%

Question: And the “Population Mitotic Cells (%)” value (Fibroblast; [6])?
Answer: 45% and 58%

Question: What about the “Population Normal (%)” value (Fibroblast; [6]) of the same molecule?
Answer: 94% and 99%

Question: What about the “Population Pyknosed Nuclei (%)” value (Fibroblast; [6]) of the same molecule?
Answer: 10% and 24%

Question: And the “Population Tubulin-Different-Phenotype (%)” value (Fibroblast; [6])?
Answer: 28% and 59%

Question: And the “Total Cell Count” value (Fibroblast; [6])?
Answer: 212 and 151

Question: What about the “Population Apoptotic (%)” value (Fibroblast; [1]) of the same molecule?
Answer: 40% and 91%

Question: And the “Population Fragmented Nuclei (%)” value (Fibroblast; [1])?
Answer: 28% and 39%

Question: What about the “Population Healthy Nuclei (%)” value (Fibroblast; [1]) of the same molecule?
Answer: 65% and 50%

Question: What about the “Population Hoechst High Intensity Objects (%)” value (Fibroblast; [1]) of the same molecule?
Answer: 1% and 4%

Question: What about the “Population Membrane Permeable-Phenotype (%)” value (Fibroblast; [1]) of the same molecule?
Answer: 0% and 3%

Question: What about the “Population Mitochondria Different-Phenotype (%)” value (Fibroblast; [1]) of the same molecule?
Answer: 7% and 15%

Question: What about the “Population Normal (%)” value (Fibroblast; [1]) of the same molecule?
Answer: 98% and 95%

Question: What about the “Population Pyknosed Nuclei (%)” value (Fibroblast; [1]) of the same molecule?
Answer: 6% and 10%

Question: What about the “Population Tubulin-Different-Phenotype (%)” value (Fibroblast; [1]) of the same molecule?
Answer: 50% and 67%

Question: And the “Total Cell Count” value (Fibroblast; [1])?
Answer: 152 and 123

Question: What about the “Population Apoptotic (%)” value (Fibroblast; [2]) of the same molecule?
Answer: 66% and 52%

Question: And the “Population Fragmented Nuclei (%)” value (Fibroblast; [2])?
Answer: 22% and 39%

Question: And the “Population Healthy Nuclei (%)” value (Fibroblast; [2])?
Answer: 69% and 45%

Question: And the “Population Hoechst High Intensity Objects (%)” value (Fibroblast; [2])?
Answer: 5% and 3%

Question: And the “Population Membrane Permeable-Phenotype (%)” value (Fibroblast; [2])?
Answer: 0% and 1%

Question: What about the “Population Mitochondria Different-Phenotype (%)” value (Fibroblast; [2]) of the same molecule?
Answer: 2%

Question: And the “Population Mitotic Cells (%)” value (Fibroblast; [2])?
Answer: 33% and 48%

Question: What about the “Population Normal (%)” value (Fibroblast; [2]) of the same molecule?
Answer: 94% and 96%

Question: And the “Population Pyknosed Nuclei (%)” value (Fibroblast; [2])?
Answer: 7% and 15%

Question: And the “Population Tubulin-Different-Phenotype (%)” value (Fibroblast; [2])?
Answer: 34% and 54%

Question: And the “Total Cell Count” value (Fibroblast; [2])?
Answer: 213 and 170

Question: What about the “Population Apoptotic (%)” value (Fibroblast; [3]) of the same molecule?
Answer: 63% and 40%

Question: What about the “Population Fragmented Nuclei (%)” value (Fibroblast; [3]) of the same molecule?
Answer: 23% and 48%

Question: What about the “Population Healthy Nuclei (%)” value (Fibroblast; [3]) of the same molecule?
Answer: 67% and 38%

Question: What about the “Population Hoechst High Intensity Objects (%)” value (Fibroblast; [3]) of the same molecule?
Answer: 3% and 6%

Question: And the “Population Membrane Permeable-Phenotype (%)” value (Fibroblast; [3])?
Answer: 1% and 6%

Question: What about the “Population Mitochondria Different-Phenotype (%)” value (Fibroblast; [3]) of the same molecule?
Answer: 15% and 6%

Question: What about the “Population Mitotic Cells (%)” value (Fibroblast; [3]) of the same molecule?
Answer: 36% and 60%

Question: What about the “Population Normal (%)” value (Fibroblast; [3]) of the same molecule?
Answer: 96% and 93%

Question: What about the “Population Pyknosed Nuclei (%)” value (Fibroblast; [3]) of the same molecule?
Answer: 8% and 12%

Question: And the “Population Tubulin-Different-Phenotype (%)” value (Fibroblast; [3])?
Answer: 47% and 57%

Question: And the “Total Cell Count” value (Fibroblast; [3])?
Answer: 139 and 125

— ChEMBL document CHEMBL5724801, “EUbOPEN Chemogenomics Library - Multiplex” (2024)
